Active and inactive are the calls of the source.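 Rule for the calls, unless noted: active = potentiation averaged over duplicate wells exceeding buffer-only control mean by more than 3 SD; inactive = the rest.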

Tested on in the first experiment: not listed separately
Description: nonspecific flux increase, KCNQ1-free cells – parental CHO cells, counter-screen for KCNQ1 potentiator project (AID 493006;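 active = duplicate-averaged activation above buffer control mean plus 5 SD of those controls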). The note with it: parental CHO-K1 cells, FluxOR thallium flux, at 10 µM; active compounds read high. Summed up: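 Material: parental CHO-K1 cells, FluxOR dye-loaded; Also added: Potassium/thallium depolarization pulse; Schedule: overnight 37 °C plating, 90 min dye, 20 min dark compound; Signal: kinetic FluxOR fluorescence, 10 s baseline, 110 s after stimulus.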
In general terms: The purpose of a counterscreen is to sort out artefacts and off-target activity.
On to `Cn1cc(C(=O)N/N=C/c2ccc([N+](=O)[O-])cc2)c2ccccc21`, for which the result was inactive.

As for `Cc1cccc(OCc2n[nH]c(=S)n2C2CCCCC2)c1`, the result was inactive.

`CC(=O)Nc1ccc(NC(=O)CSC2=NS(=O)(=O)c3cc(Cl)ccc3N2)cc1`: the result was inactive.

Take `COc1ccc(C(=O)/C=C/C(=O)N(CC(=O)NC2CCCCC2)Cc2ccccc2)c(O)c1`: the result was inactive.

In the case of `Cc1ccccc1CS(=O)(=O)c1nnc([C@H](Cc2ccccc2)NC(=O)OC(C)(C)C)o1`, the result was inactive.

Turning to `O=C(NC(=S)NCCC1=CCCCC1)c1ccccc1Br`, the outcome was inactive.

For the compound `O=C(NC(=S)Nc1cccc(Cl)c1)c1cncc(Br)c1`, the outcome was inactive.

As for `CC1=NOC(=O)/C1=C\c1ccc(-c2ccc(Br)cc2)o1`, the result was inactive.

As to `C/C(=N\Nc1nc2ccccc2s1)c1ccc(Br)s1`, the outcome was inactive.

As for `CN1CCN(c2ccc(S(=O)(=O)N3CCCCC3)cc2NC(=O)COc2cccc(Cl)c2)CC1`, the outcome was inactive.

Consider `C=CS(=O)(=O)c1sc(Cl)c(N2CCOCC2)c1[N+](=O)[O-]`, for which the result was inactive.

Regarding `CC1Oc2ccccc2N(CC(=O)N2CCCCCC2)C1=O` (centres undefined), the result was inactive.

As for `Cc1onc(-c2ccccc2)c1C(=O)NC(=S)Nc1sc2c(c1C#N)CCCC2`, the outcome was inactive.

Regarding `O=C(NC(=S)Nc1cc(C(F)(F)F)ccc1N1CCOCC1)c1sc2ccccc2c1Cl`, the result was inactive.

For the compound `Cc1cccc(NC(=O)C2CCCN2S(=O)(=O)c2ccc(Cl)cc2)n1` (centres undefined), the result was inactive.

Take `COc1ccc(C(=O)N=C2CCC(C#N)=C3c4cc(OC)c(OC)cc4CCN23)cc1`: the outcome was inactive.

For `CCOC(=O)c1c(C)cccc1OCC(N)=O`, the result was inactive.

As for `CC(C)CC(=O)Nc1nnc(SCC(=O)NCc2ccco2)s1`, the result was inactive.

Regarding `COc1cccc(C2C3=C(N=c4s/c(=C\c5ccc(OCC(=O)O)cc5)c(=O)n42)c2ccccc2CC3)c1` (centres undefined), the result was inactive.

As to `CCCOc1ccc(C(=O)NNC(=S)NC(=O)CC)cc1`, the result was inactive.

The target of the next experiment is Potassium voltage-gated channel subfamily KQT member 1 (Homo sapiens) (UniProt P51787). Kind of experiment: enhancement of KCNQ1 channel thallium flux – FluxOR thallium flux, CHO cells, duplicates, confirmation (AID 493007).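 For outcome: cells depolarized by a potassium plus thallium sulfate stimulus after compound.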 Particulars: KCNQ1 cell line, FluxOR thallium flux fluorescence, at 10 µM; active compounds read high, % of reference activator effect, buffer zero. The essentials: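 System: KCNQ1-expressing CHO cell line; technique: kinetic thallium influx fluorescence with FluxOR dye, 10 s baseline, 110 s post-stimulus; timing: dye 90 min then compound 20 min, both at room temperature; controls: buffer-only wells as 0% and R-L3 activator as 100%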
Potassium voltage-gated channel subfamily KQT member 1 (Homo sapiens), sequence (P51787 whole entry, looked up): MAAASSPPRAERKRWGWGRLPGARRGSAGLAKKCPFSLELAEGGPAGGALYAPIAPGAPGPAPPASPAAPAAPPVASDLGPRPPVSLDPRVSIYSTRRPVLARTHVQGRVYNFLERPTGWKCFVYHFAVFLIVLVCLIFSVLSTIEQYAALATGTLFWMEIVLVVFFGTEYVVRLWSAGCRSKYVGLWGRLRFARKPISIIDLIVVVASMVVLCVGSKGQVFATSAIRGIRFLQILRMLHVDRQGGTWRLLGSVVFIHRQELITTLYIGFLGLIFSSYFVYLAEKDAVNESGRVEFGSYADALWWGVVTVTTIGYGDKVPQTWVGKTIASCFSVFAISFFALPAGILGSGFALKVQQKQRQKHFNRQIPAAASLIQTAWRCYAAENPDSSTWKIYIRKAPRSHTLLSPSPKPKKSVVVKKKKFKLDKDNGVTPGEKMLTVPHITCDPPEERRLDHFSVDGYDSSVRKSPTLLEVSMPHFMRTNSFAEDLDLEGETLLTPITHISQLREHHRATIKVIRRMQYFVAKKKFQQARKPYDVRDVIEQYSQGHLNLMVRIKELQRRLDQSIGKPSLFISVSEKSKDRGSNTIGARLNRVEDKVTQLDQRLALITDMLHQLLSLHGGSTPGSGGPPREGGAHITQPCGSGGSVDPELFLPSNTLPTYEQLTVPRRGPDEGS
As for `CC(=O)Nc1ccc(/C=N/NC(=O)c2cccc(S(=O)(=O)N3CCOCC3)c2)cc1`, the outcome was inactive.

For `Cc1ccc2cc(/C=N/NC(=O)CN3CCCCC3)c(Cl)nc2c1`, the result was inactive.

Consider `COc1cc2c(cc1NC(=O)CSc1nnc(COc3ccc(Cl)cc3)n1C)oc1ccccc12`, for which the potentiation was 49.5% (active).

On to `Cc1ccc(OCCn2c(=S)[nH]c3ccccc32)c(C(C)C)c1`, for which the potentiation was 119% (active).

Take `CN(CC(=O)NCc1ccccc1Cl)CC(=O)Nc1cccc(F)c1`: the result was inactive.

On to `COc1cccc(NC(=S)N/N=C2/CCCCc3ccccc32)c1`, for which the potentiation was 26% (active).

For the compound `Cc1ccsc1/C=N\NC(=O)c1n[nH]c2c1CCC2`, the result was inactive.

With `CCn1c2ccccc2c2cc(CC(N)=O)ccc21`, the outcome was inactive.

For `Cc1ccc(C2C(C#N)=C(N)OC3=C2C(=O)CC(C)(C)C3)s1` (centres undefined), the result was inactive.

Consider `O=C(CNC(=S)NC(=O)c1ccc(Br)o1)c1ccccc1`, for which the outcome was inactive.

As for `Cc1cccc(C(=O)NC(=S)NNC(=O)COc2c(C)cccc2C)c1`, the potentiation was 29.5% (active).

Consider `CCCn1c(=O)c(C(=O)NNC(=O)c2ccc(Cl)cc2Cl)c(O)c2ccccc21`, for which the potentiation is 30% (active).

In the case of `Cc1[nH]c(=S)c(C#N)c(C)c1Cc1ccc(Cl)cc1Cl`, the outcome was inactive.

For `CCCCS(=O)(=O)/C=C\C=C/S(=O)(=O)CCCC`, the result was inactive.

With `O=C(Nc1nnc(-c2ccccc2)o1)c1cc(Cl)sc1Cl`, the outcome was inactive.

In the case of `O=C(CNc1ccc(Br)cc1)NNC1=NCCC1`, the outcome was inactive.

As for `Cc1ccc(C)c(NC(=S)NNC(=O)c2csc3c2CCCC3)c1`, the potentiation was 20.5% (active).

Turning to `Cc1ccc(NC(=O)Nc2ccc3c(c2)CCC3)cc1`, the result was inactive.

Consider `Cc1nnnn1/C(=C\c1ccccc1)C(=O)OCC(=O)Nc1ccc(Cl)cc1F`, for which the result was inactive.

As to `Cn1cc(C(=O)N/N=C/c2ccc([N+](=O)[O-])cc2)c2ccccc21`, the outcome was inactive.

`Cc1cccc(OCc2n[nH]c(=S)n2C2CCCCC2)c1`: the result was inactive.

In the case of `CC(=O)Nc1ccc(NC(=O)CSC2=NS(=O)(=O)c3cc(Cl)ccc3N2)cc1`, the result was inactive.

As to `COc1ccc(C(=O)/C=C/C(=O)N(CC(=O)NC2CCCCC2)Cc2ccccc2)c(O)c1`, the potentiation was 25% (active).

In the case of `Cc1ccccc1CS(=O)(=O)c1nnc([C@H](Cc2ccccc2)NC(=O)OC(C)(C)C)o1`, the potentiation was 22.5% (active).

For the compound `O=C(NC(=S)NCCC1=CCCCC1)c1ccccc1Br`, the potentiation was 47% (active).

For `O=C(NC(=S)Nc1cccc(Cl)c1)c1cncc(Br)c1`, the result was inactive.

Consider `CC1=NOC(=O)/C1=C\c1ccc(-c2ccc(Br)cc2)o1`, for which the outcome was inactive.

Consider `C/C(=N\Nc1nc2ccccc2s1)c1ccc(Br)s1`, for which the outcome was inactive.

As for `CN1CCN(c2ccc(S(=O)(=O)N3CCCCC3)cc2NC(=O)COc2cccc(Cl)c2)CC1`, the result was inactive.

With `C=CS(=O)(=O)c1sc(Cl)c(N2CCOCC2)c1[N+](=O)[O-]`, the potentiation is 19% (active).

As for `CC1Oc2ccccc2N(CC(=O)N2CCCCCC2)C1=O` (centres undefined), the potentiation was 27.5% (active).

Turning to `Cc1onc(-c2ccccc2)c1C(=O)NC(=S)Nc1sc2c(c1C#N)CCCC2`, the potentiation is 31.5% (active).

Turning to `O=C(NC(=S)Nc1cc(C(F)(F)F)ccc1N1CCOCC1)c1sc2ccccc2c1Cl`, the result was inactive.

For the compound `Cc1cccc(NC(=O)C2CCCN2S(=O)(=O)c2ccc(Cl)cc2)n1` (centres undefined), the outcome was inactive.

Consider `COc1ccc(C(=O)N=C2CCC(C#N)=C3c4cc(OC)c(OC)cc4CCN23)cc1`, for which the potentiation is 34.5% (active).

As for `CCOC(=O)c1c(C)cccc1OCC(N)=O`, the result was inactive.

For `CC(C)CC(=O)Nc1nnc(SCC(=O)NCc2ccco2)s1`, the outcome was inactive.

On to `COc1cccc(C2C3=C(N=c4s/c(=C\c5ccc(OCC(=O)O)cc5)c(=O)n42)c2ccccc2CC3)c1` (centres undefined), for which the potentiation is 53% (active).

`CCCOc1ccc(C(=O)NNC(=S)NC(=O)CC)cc1`: the outcome was inactive.
